Data taken from ChEMBL document CHEMBL4043255, “Design, synthesis and biological evaluation of novel histone deacetylase inhibitors incorporating 4-aminoquinazolinyl systems as capping groups” (Bioorg Med Chem Lett, 2017).

Columns and labels:
[1] = Inhibition of HDAC in human HeLa nuclear extract using Fluor de Lys as substrate after 15 mins by fluorescence assay
MRC5 = experiment: Anti-proliferative activity against human MRC5 cells after 48 hrs by MTT assay; type: ADME, cell-based; details: MRC5, 48 h
HCT-116 = experiment: Anti-proliferative activity against human HCT116 cells after 48 hrs by MTT assay; type: functional, cell-based; details: HCT-116, 48 h
Histone deacetylase 8 = molecular target: T1, Histone deacetylase 8 (Homo sapiens, UniProt Q9BY41); experiment: Inhibition of HDAC8 (unknown origin)
T1 sequence (Q9BY41 whole entry): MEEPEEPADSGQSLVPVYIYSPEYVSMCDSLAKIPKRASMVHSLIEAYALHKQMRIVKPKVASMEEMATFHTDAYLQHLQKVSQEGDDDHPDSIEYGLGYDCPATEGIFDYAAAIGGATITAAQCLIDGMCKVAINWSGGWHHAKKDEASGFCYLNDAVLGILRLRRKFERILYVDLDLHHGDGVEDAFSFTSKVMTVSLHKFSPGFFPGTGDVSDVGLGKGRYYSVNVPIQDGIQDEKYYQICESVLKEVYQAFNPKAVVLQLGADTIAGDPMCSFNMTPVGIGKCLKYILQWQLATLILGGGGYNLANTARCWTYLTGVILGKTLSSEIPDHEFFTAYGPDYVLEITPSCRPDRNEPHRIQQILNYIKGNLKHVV

A549 [2] = experiment: Anti-proliferative activity against human A549 cells after 48 hrs by MTT assay; type: functional, cell-based; details: A549, 48 h
K562 = experiment: Anti-proliferative activity against human K562 cells after 48 hrs by MTT assay; type: functional, cell-based; details: K562, 48 h
[3] = molecular target: T2, Protein deacetylase HDAC6 (Homo sapiens, UniProt Q9UBN7); experiment: Inhibition of HDAC6 (unknown origin)
T2 sequence (Q9UBN7 whole entry): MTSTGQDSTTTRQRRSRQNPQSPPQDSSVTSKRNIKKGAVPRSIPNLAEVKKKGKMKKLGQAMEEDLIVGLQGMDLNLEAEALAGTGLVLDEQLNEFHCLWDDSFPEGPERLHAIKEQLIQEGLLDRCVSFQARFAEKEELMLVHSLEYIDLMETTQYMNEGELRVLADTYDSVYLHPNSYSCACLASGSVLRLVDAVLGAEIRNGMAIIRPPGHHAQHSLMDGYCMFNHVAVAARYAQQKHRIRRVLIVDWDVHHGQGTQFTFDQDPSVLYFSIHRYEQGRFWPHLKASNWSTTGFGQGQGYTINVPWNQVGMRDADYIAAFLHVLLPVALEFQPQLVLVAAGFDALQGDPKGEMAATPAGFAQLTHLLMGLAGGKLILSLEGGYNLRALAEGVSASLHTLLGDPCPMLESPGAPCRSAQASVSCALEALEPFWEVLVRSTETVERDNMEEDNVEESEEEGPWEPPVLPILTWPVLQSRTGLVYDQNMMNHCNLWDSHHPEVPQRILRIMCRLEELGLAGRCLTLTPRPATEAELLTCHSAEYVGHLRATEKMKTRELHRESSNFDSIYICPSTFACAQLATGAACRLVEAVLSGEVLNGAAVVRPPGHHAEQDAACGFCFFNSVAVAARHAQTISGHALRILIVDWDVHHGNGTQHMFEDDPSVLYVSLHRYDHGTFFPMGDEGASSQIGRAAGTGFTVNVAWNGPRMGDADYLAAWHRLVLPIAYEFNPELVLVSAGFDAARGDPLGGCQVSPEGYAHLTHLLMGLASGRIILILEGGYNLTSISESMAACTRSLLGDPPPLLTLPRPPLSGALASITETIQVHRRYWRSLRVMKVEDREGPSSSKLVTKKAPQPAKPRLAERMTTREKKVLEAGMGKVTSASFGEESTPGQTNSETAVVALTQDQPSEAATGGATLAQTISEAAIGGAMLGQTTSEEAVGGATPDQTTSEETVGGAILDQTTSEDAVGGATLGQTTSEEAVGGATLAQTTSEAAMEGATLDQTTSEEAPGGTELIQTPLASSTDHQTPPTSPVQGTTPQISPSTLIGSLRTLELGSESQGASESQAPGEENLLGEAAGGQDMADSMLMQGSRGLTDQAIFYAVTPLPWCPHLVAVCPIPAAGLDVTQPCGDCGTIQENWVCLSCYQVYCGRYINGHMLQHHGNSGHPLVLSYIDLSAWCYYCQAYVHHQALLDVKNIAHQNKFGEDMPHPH

MDA-MB-231 = experiment: Anti-proliferative activity against human MDA-MB-231 cells after 48 hrs by MTT assay; type: functional, cell-based; details: MDA-MB-231, 48 h
PC-3 = experiment: Anti-proliferative activity against human PC3 cells after 48 hrs by MTT assay; type: functional, cell-based; details: PC-3, 48 h
[4] = molecular target: Voltage-gated inwardly rectifying potassium channel KCNH2 (Homo sapiens, UniProt Q12809); experiment: Inhibition of recombinant human ERG expressed in HEK293 cells at -80 mV holding potential measured for 9 mins by Qpatch clamp method; type: cell-based
Sequence of Voltage-gated inwardly rectifying potassium channel KCNH2 (Q12809 whole entry): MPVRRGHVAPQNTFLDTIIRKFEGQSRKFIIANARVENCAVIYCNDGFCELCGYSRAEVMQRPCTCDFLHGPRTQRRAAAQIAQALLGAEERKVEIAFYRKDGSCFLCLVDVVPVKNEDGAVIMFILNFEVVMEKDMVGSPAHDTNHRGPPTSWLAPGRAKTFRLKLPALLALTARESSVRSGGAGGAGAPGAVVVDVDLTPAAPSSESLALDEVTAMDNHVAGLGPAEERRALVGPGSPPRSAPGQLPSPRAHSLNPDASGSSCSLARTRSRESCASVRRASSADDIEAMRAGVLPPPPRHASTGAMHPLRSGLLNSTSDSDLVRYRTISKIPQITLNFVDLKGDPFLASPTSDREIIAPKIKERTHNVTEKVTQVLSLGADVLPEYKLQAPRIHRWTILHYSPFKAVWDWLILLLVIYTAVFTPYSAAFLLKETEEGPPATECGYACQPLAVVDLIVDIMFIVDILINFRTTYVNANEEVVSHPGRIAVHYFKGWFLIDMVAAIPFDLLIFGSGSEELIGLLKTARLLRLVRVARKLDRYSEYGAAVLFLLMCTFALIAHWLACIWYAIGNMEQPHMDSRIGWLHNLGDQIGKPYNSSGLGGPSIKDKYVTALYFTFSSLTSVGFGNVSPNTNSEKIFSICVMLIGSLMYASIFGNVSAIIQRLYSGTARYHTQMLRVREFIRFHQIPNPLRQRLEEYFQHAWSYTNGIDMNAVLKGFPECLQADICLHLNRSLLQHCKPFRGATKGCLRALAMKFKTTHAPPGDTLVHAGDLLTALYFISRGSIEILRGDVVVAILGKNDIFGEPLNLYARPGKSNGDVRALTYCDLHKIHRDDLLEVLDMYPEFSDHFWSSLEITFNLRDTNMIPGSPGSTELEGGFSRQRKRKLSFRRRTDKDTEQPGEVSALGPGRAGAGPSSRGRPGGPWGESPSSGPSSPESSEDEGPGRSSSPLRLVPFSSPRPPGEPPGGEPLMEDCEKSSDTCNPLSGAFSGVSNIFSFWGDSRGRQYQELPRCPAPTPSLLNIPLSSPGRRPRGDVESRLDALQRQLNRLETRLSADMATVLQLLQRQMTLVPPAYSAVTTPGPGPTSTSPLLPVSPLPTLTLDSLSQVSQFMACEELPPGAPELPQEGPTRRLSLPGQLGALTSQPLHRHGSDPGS

Histone deacetylase 1 = Histone deacetylase 1 (Homo sapiens, UniProt Q13547); experiment: Inhibition of HDAC1 (unknown origin)
Sequence of Histone deacetylase 1 (Q13547 whole entry): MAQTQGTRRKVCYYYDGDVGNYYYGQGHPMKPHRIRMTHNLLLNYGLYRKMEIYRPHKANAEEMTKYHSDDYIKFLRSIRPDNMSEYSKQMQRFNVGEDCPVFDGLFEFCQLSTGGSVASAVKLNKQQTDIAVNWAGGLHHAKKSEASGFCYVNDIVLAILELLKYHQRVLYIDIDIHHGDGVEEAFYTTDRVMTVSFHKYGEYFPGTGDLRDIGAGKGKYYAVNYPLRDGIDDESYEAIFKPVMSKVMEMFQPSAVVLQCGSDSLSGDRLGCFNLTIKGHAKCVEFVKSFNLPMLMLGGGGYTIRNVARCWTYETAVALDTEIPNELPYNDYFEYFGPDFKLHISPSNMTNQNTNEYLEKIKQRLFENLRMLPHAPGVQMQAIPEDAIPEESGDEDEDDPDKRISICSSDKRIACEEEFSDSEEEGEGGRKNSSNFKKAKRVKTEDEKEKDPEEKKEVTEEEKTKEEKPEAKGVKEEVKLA

[5] = Terminal half life in Sprague-Dawley rat at 2 mg/kg, iv by HPLC method; type: ADME, organism-based; details: in vivo, read-out: beta t1/2 (converted)
Summary of the method: (§1)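 Female Sprague-Dawley rats were dosed with the compound at 2 mg/kg iv (for clearance and terminal half-life) or 20 mg/kg orally (for Cmax, Tmax and oral bioavailability). Blood was collected at various time points up to 24 h, and plasma was analyzed by HPLC coupled to triple quadrupole mass spectrometry.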

A549 [6] = experiment: Antitumor activity against human A549 cells xenografted in mouse assessed as tumor growth inhibition at 20 mg/kg, ip administered once every other day for 21 days relative to control; type: functional; details: 504 h, read-out: TGI
Summary of the method: (§2)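 Mice bearing non-small cell lung cancer A549 xenografts were given the compound ip at 20 or 40 mg/kg once every other day for a 21-day efficacy study.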

A549 [7] = experiment: Antitumor activity against human A549 cells xenografted in mouse assessed as tumor growth inhibition at 40 mg/kg, ip administered once every other day for 21 days relative to control; type: functional; details: 504 h, read-out: TGI; summary of the method: as §2
[8] = Tmax in Sprague-Dawley rat at 20 mg/kg, po by HPLC method; type: ADME, organism-based; details: in vivo; summary of the method: as §1
Mus musculus = experiment: Toxicity in mouse xenografted with human A549 cells at 20 to 40 mg/kg, ip administered once every other day for 21 days; type: organism-based; details: in vivo, 504 h; summary of the method: as §2
[9] = Clearance in Sprague-Dawley rat at 2 mg/kg, iv by HPLC method; type: ADME, organism-based; details: in vivo; summary of the method: as §1
[10] = Oral bioavailability in Sprague-Dawley rat at 20 mg/kg by HPLC method; type: ADME, organism-based; details: in vivo; summary of the method: as §1
[11] = Cmax in Sprague-Dawley rat at 20 mg/kg, po by HPLC method; type: ADME, organism-based; parameters: dose 20 mg/kg, route oral; details: in vivo; summary of the method: as §1
in vivo [12] = details: Sprague-Dawley, rat, iv, 2 mg/kg
in vivo [13] = details: Sprague-Dawley, rat, po, 20 mg/kg

O=C(CCCCCNc1ncnc2ccccc12)NO
IC50 [1]: 41.2 nM

Cc1cccc2c(NCCCCCCC(=O)NO)ncnc12
IC50 [1]: 55.2 nM

O=C(CCCCCCNc1ncnc2ccc([N+](=O)[O-])cc12)NO
IC50 [1]: 22.9 nM

O=C(CCCCCCNc1ncnc2ccccc12)NO
IC50 [1]: 33.8 nM

O=C(CCCCCCNc1ncnc2ccc(F)cc12)NO
IC50 (MRC5): 76500 nM
IC50 (HCT-116): 3450 nM
IC50 (Histone deacetylase 8): 1460 nM
IC50 (A549 [2]): 147 nM
IC50 (K562): 860 nM
IC50 [3]: 8 nM
IC50 (MDA-MB-231): 490 nM
IC50 (PC-3): 1020 nM
IC50 [4]: > 30000 nM
IC50 (Histone deacetylase 1): 13 nM
IC50 [1]: 8.17 nM

COc1cc2ncnc(NCCCCCC(=O)NO)c2cc1OC
IC50 [1]: 10.5 nM

COCCOc1cc2ncnc(NCCCCCCC(=O)NO)c2cc1OCCOC
IC50 [1]: 152 nM

O=C(CCCCCCNC(=O)c1ccccc1)NO
IC50 [1]: > 2000 nM

Nc1ccc2ncnc(NCCCCCCC(=O)NO)c2c1
IC50 [1]: 12.1 nM

O=C(CCCCCCNc1ncnc2cc(Cl)ccc12)NO
IC50 [1]: 24.2 nM

Cc1ccc2ncnc(NCCCCCCC(=O)NO)c2c1
IC50 [1]: 20.2 nM

COc1cc2ncnc(NCCCCCCC(=O)NO)c2cc1OC
IC50 [1]: 13.1 nM

O=C(CCCCCCNc1ncnc2ccc(Cl)cc12)NO
half-life [5]: 172 min
inhibition in vivo at 20 mg/kg (A549 [6]): 53.1%
inhibition in vivo at 40 mg/kg (A549 [7]): 76.4%
IC50 (MRC5): 54900 nM
IC50 (HCT-116): 2110 nM
IC50 (Histone deacetylase 8): 1970 nM
IC50 (A549 [2]): 80 nM
IC50 (K562): 1210 nM
Tmax [8]: 15 min
IC50 [3]: 7 nM
IC50 (MDA-MB-231): 170 nM
Activity (Mus musculus): Non-Toxic
clearance [9]: 53 mL/min/kg
IC50 (PC-3): 760 nM
bioavailability [10]: 16.8%
IC50 [4]: > 30000 nM
IC50 (Histone deacetylase 1): 11 nM
Cmax [11]: 146 ng/mL
IC50 [1]: 3.08 nM

O=C(CCCCCCNc1ncnc2cc(F)ccc12)NO
IC50 [1]: 20.7 nM

O=C(CCCCCCC(=O)Nc1ccccc1)NO [VORINOSTAT]
half-life (in vivo [12]): 12 min
bioavailability (in vivo [13]): 11%
IC50 (PC-3): 2920 nM
